Test results: ChEMBL document CHEMBL3994613, “Diaryltriazenes as antibacterial agents against methicillin resistant Staphylococcus aureus (MRSA) and Mycobacterium smegmatis” (Eur J Med Chem, 2017)
Values after ≈ are worked out from the molar mass of the structure shown.

Key:
Staphylococcus aureus [1] = experiment: Antibacterial activity against methicillin-resistant Staphylococcus aureus USA300 by broth microdilution method
[2] = test system: Mycolicibacterium smegmatis; experiment: Antimycobacterial activity against Mycobacterium smegmatis MC2 155 after 3 days by broth macrodilution method; format: functional; conditions: str. MC2 155, 72 h
Escherichia coli [3] = experiment: Antibacterial activity against Escherichia coli DH10beta harboring pHuLUC3 after 18 to 20 hrs by microdilution method; format: functional
In short: (§1)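 EUCAST broth microdilution in LB broth. Inoculum prepared by direct colony suspension from 20–24 h LB agar (E. coli DH10β) or 5% sheep blood BHI agar (MRSA USA300) growth. Final inoculum 2×10^4 CFU/mL, 18–20 h aerobic at 37 °C, growth read on a plate reader, at least duplicate.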

Acinetobacter baumannii [4] = experiment: Antibacterial activity against Acinetobacter baumannii ATCC BAA-1605 after 18 to 20 hrs by broth microdilution method; format: functional
In short: (§2)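 Broth microdilution per EUCAST in TSB broth. Inoculum prepared by CLSI direct colony suspension from 20–24 h TSA colonies, final 3×10^4 CFU/mL. Aerobic incubation for 18–20 h at 37 °C, growth read on plate reader, at least one duplicate.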

Staphylococcus aureus [5] = experiment: Induction of membrane integrity impairment in Staphylococcus aureus USA300 assessed as cells with intact membrane at 2 ug/ml measured after 30 mins by Baclight assay relative to control; format: functional
In short: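 LIVE/DEAD BacLight fluorescence assay. Dye was then added and incubated 15 min in the dark at room temperature. Intact membrane % came from a live/dead (isopropanol-killed) standard curve, at least triplicate, mean±SD.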

Escherichia coli [6] = experiment: Bactericidal activity against Escherichia coli DH10beta harboring pHuLUC3 after 18 to 20 hrs by microdilution method; format: functional; in short: as §1
Klebsiella pneumoniae [7] = experiment: Antibacterial activity against Klebsiella pneumoniae ATCC 700603 after 18 to 20 hrs by broth microdilution method; format: functional; in short: as §2
Saccharomyces cerevisiae = experiment: Antibacterial activity against Saccharomyces cerevisiae after 18 to 20 hrs by microdilution method
In short: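 Microdilution in YEP broth against wild-type yeast grown on YEP agar. Final inoculum 1×10^5 CFU/mL. Read after 18–20 h aerobic incubation at 30 °C on plate reader, at least one duplicate.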

Staphylococcus aureus [8] = experiment: Antibacterial activity against methicillin-resistant Staphylococcus aureus USA300 after 18 to 20 hrs by microdilution method; format: functional; in short: as §1
Staphylococcus aureus [9] = experiment: Antibacterial activity against methicillin-resistant Staphylococcus aureus 1653 after 18 to 20 hrs by broth microdilution method; format: functional
In short: (§3)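 EUCAST broth microdilution in LB broth. Inoculum from 20–24 h colonies on 5% sheep blood BHI agar, final 3×10^4 CFU/mL, 18–20 h aerobic at 37 °C, plate reader, at least duplicate.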

[10] = test system: Mycolicibacterium smegmatis; experiment: Antimycobacterial activity against Mycobacterium smegmatis MC2 155 after 94 to 98 hrs by microdilution method; format: functional; conditions: str. MC2 155
In short: (§4)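 Microdilution in TSB broth. Inoculum from colonies grown 96 h on TSA, final 1×10^5 CFU/mL, aerobic 94–98 h at 37 °C, growth read on a plate reader, at least duplicate.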

[11] = Stability of the compound in water; format: physicochemical; conditions: buffer
Staphylococcus aureus [12] = experiment: Bactericidal activity against methicillin-resistant Staphylococcus aureus USA300 after 18 to 20 hrs by microdilution method; format: functional; in short: as §1
Acinetobacter baumannii [13] = experiment: Antibacterial activity against Acinetobacter baumannii ATCC 19606 after 18 to 20 hrs by broth microdilution method; format: functional; conditions: ATCC 19606 = CIP 70.34 = JCM 6841; in short: as §2
[14] = test system: Mycolicibacterium smegmatis; experiment: Bactericidal activity against Mycobacterium smegmatis MC2 155 after 96 hrs by microdilution method; format: functional; conditions: str. MC2 155, 96 h; in short: as §4
Bacillus subtilis [15] = experiment: Antibacterial activity against Bacillus subtilis ATCC 6051 after 18 to 20 hrs by broth microdilution method; format: functional
In short: (§5)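 Broth microdilution per EUCAST in LB broth. Inoculum from 20–24 h colonies by CLSI direct colony suspension (LB agar for E. coli), final 2×10^4 CFU/mL. Read after 18–20 h aerobic incubation at 37 °C on plate reader, at least one duplicate.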

Staphylococcus aureus [16] = experiment: Bactericidal activity against methicillin-resistant Staphylococcus aureus 1653 after 18 to 20 hrs by broth microdilution method; format: functional; in short: as §3
Klebsiella pneumoniae [17] = experiment: Antibacterial activity against Klebsiella pneumoniae ATCC 13882 after 18 to 20 hrs by broth microdilution method; format: functional; in short: as §2
[18] = Solubility of the compound in water; format: physicochemical; conditions: buffer
Enterococcus faecalis [19] = experiment: Antibacterial activity against vancomycin resistant Enterococcus faecalis 501 after 18 to 20 hrs by broth microdilution method; format: functional
In short: (§6)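 EUCAST microdilution in BHI broth. Inoculum from 20–24 h colonies on 5% sheep blood BHI agar, final 3×10^4 CFU/mL, 18–20 h aerobic at 37 °C, plate reader, at least duplicate.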

Escherichia coli [20] = experiment: Antibacterial activity against N43 CGSC 5583 knock out Escherichia coli after 18 to 20 hrs by microdilution method; format: functional; in short: as §5
Pseudomonas aeruginosa = experiment: Antibacterial activity against Pseudomonas aeruginosa PA0001 after 18 to 20 hrs by broth microdilution method; format: functional
In short: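 EUCAST broth microdilution in LB broth. Inoculum from 20–24 h LB agar colonies (CLSI direct colony suspension), final 3×10^4 CFU/mL. Aerobic incubation 18–20 h at 37 °C, plate-reader read-out, at least one duplicate.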

[21] = Stability of the compound in solid state; format: physicochemical
[22] = Stability of the compound in organic solvent; format: physicochemical
Streptococcus pneumoniae [23] = experiment: Antibacterial activity against Streptococcus pneumoniae R6 after 18 to 20 hrs by broth microdilution method; format: functional
In short: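 Broth microdilution per EUCAST in BHI broth. Inoculum from colonies on BHI agar with 5% sheep blood, final 5×10^4 CFU/mL. Read after 18–20 h anaerobic incubation at 37 °C.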

Bacillus subtilis [24] = experiment: Bactericidal activity against Bacillus subtilis ATCC 6051 after 18 to 20 hrs by broth microdilution method; format: functional
Streptococcus pneumoniae [25] = experiment: Bactericidal activity against Streptococcus pneumoniae R6 after 18 to 20 hrs by broth microdilution method; format: functional
Escherichia coli [26] = experiment: Antibacterial activity against Escherichia coli D22 after 18 to 20 hrs by microdilution method; format: functional; in short: as §5
Staphylococcus aureus [27] = experiment: Induction of membrane integrity impairment in Staphylococcus aureus USA300 assessed as cells with intact membrane at 8 ug/ml measured after 30 mins by Baclight assay relative to control; format: functional
In short: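 LIVE/DEAD BacLight fluorescence assay. Live cells in 0.85% NaCl at OD600 0.2 were exposed to compound in DMSO for 30 min at 37 °C. Dye was then added and incubated 15 min in the dark at room temperature. Fluorescence read at ex 485 nm, em 530/630 nm. Intact membrane % came from a live/dead (isopropanol-killed) standard curve, at least triplicate, mean±SD.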

Enterococcus faecalis [28] = experiment: Bactericidal activity against vancomycin resistant Enterococcus faecalis 501 after 18 to 20 hrs by broth microdilution method; format: functional; in short: as §6
Escherichia coli [29] = experiment: Bactericidal activity against Escherichia coli D22 after 18 to 20 hrs by microdilution method; format: functional

Compound: CN[C@H](CC(C)C)C(=O)N[C@H]1C(=O)N[C@@H](CC(N)=O)C(=O)N[C@H]2C(=O)N[C@H]3C(=O)N[C@H](C(=O)N[C@H](C(=O)O)c4cc(O)cc(O)c4-c4cc3ccc4O)[C@H](O)c3ccc(c(Cl)c3)Oc3cc2cc(c3O[C@@H]2O[C@H](CO)[C@@H](O)[C@H](O)[C@H]2O[C@H]2C[C@](C)(N)[C@H](O)[C@H](C)O2)Oc2ccc(cc2Cl)[C@H]1O [VANCOMYCIN]
- MIC (Staphylococcus aureus [1]): 0.25 to 2 µg/mL (≈ 0.173 to 1.38 µM)
- MIC [2]: 45 µg/mL (≈ 31.1 µM)

Compound: O=C(c1ccccc1)N(/N=N/c1ccc([N+](=O)[O-])cc1C(F)(F)F)c1ccc([N+](=O)[O-])cc1C(F)(F)F
- MIC (Escherichia coli [3]): ≥ 128 µg/mL
- MIC (Acinetobacter baumannii [4]): > 128 µg/mL
- Cells with intact membrane (Staphylococcus aureus [5]): 95.8%
- MBC (Escherichia coli [6]): > 128 µg/mL
- MIC (Klebsiella pneumoniae [7]): > 128 µg/mL
- MIC (Saccharomyces cerevisiae): > 128 µg/mL
- MIC (Staphylococcus aureus [8]): 0.5 to 2 µg/mL (≈ 0.948 to 3.79 µM)
- MIC (Staphylococcus aureus [9]): 0.5 µg/mL (≈ 0.948 µM)
- MIC [10]: 32 µg/mL (≈ 60.7 µM)
- Stability [11]: Stable
- MBC (Staphylococcus aureus [12]): 0.5 to 2 µg/mL (≈ 0.948 to 3.79 µM)
- MIC (Acinetobacter baumannii [13]): > 128 µg/mL
- MBC [14]: > 128 µg/mL
- MIC (Bacillus subtilis [15]): 0.5 µg/mL (≈ 0.948 µM)
- MBC (Staphylococcus aureus [16]): 1 µg/mL (≈ 1.9 µM)
- MIC (Klebsiella pneumoniae [17]): > 128 µg/mL
- solubility [18]: Soluble
- MIC (Enterococcus faecalis [19]): > 128 µg/mL
- MIC (Escherichia coli [20]): > 128 µg/mL
- MIC (Pseudomonas aeruginosa): > 128 µg/mL
- Stability [21]: Stable
- Stability [22]: Stable
- MIC (Streptococcus pneumoniae [23]): 0.5 µg/mL (≈ 0.948 µM)
- MBC (Bacillus subtilis [24]): 16 µg/mL (≈ 30.3 µM)
- MBC (Streptococcus pneumoniae [25]): 1 µg/mL (≈ 1.9 µM)
- MIC (Escherichia coli [26]): > 128 µg/mL

Compound: CO[C@@]1(NC(=O)Cc2cccs2)C(=O)N2C(C(=O)O)=C(COC(N)=O)CS[C@@H]21 [CEFOXITIN]
- MIC [2]: 2 to 4 µg/mL (≈ 4.68 to 9.36 µM)

Compound: Cc1onc(-c2ccccc2)c1C(=O)N[C@@H]1C(=O)N2[C@@H]1SC(C)(C)[C@@H]2C(=O)O [OXACILLIN]
- MIC (Staphylococcus aureus [1]): 16 to 32 µg/mL (≈ 39.9 to 79.7 µM)
- MIC [2]: 32 µg/mL (≈ 79.7 µM)

Compound: CC1(C)S[C@@H]2[C@H](NC(=O)[C@H](N)c3ccccc3)C(=O)N2[C@H]1C(=O)O [AMPICILLIN]
- MIC [2]: 128 µg/mL (≈ 366 µM)

Compound: O=[N+]([O-])c1ccc(/N=N/Nc2ccc([N+](=O)[O-])cc2Cl)c(Cl)c1
- MIC (Escherichia coli [3]): > 128 µg/mL
- Activity (Staphylococcus aureus [27]): 64.6%
- MIC (Saccharomyces cerevisiae): > 128 µg/mL
- MIC (Staphylococcus aureus [8]): 2 µg/mL (≈ 5.62 µM)
- MIC [10]: > 128 µg/mL
- MBC (Staphylococcus aureus [12]): 4 µg/mL (≈ 11.2 µM)

Compound: FC(F)(F)c1cc(Cl)ccc1/N=N/Nc1ccc(Cl)cc1C(F)(F)F
- MBC (Enterococcus faecalis [28]): > 128 µg/mL
- MIC (Escherichia coli [3]): > 128 µg/mL
- MIC (Acinetobacter baumannii [4]): > 128 µg/mL
- Cells with intact membrane (Staphylococcus aureus [5]): 31.2%
- MIC (Klebsiella pneumoniae [7]): > 128 µg/mL
- MBC (Escherichia coli [29]): > 128 µg/mL
- MIC (Saccharomyces cerevisiae): > 128 µg/mL
- MIC (Staphylococcus aureus [8]): 1 to 128 µg/mL (≈ 2.49 to 318 µM)
- MIC (Staphylococcus aureus [9]): 1 µg/mL (≈ 2.49 µM)
- MIC [10]: 8 µg/mL (≈ 19.9 µM)
- Stability [11]: Stable
- MBC (Staphylococcus aureus [12]): 1 µg/mL (≈ 2.49 µM)
- MIC (Acinetobacter baumannii [13]): > 128 µg/mL
- MBC [14]: 128 µg/mL (≈ 318 µM)
- MIC (Bacillus subtilis [15]): 1 µg/mL (≈ 2.49 µM)
- MBC (Staphylococcus aureus [16]): 1 µg/mL (≈ 2.49 µM)
- MIC (Klebsiella pneumoniae [17]): > 128 µg/mL
- solubility [18]: Soluble
- MIC (Enterococcus faecalis [19]): 2 µg/mL (≈ 4.97 µM)
- MIC (Escherichia coli [20]): > 128 µg/mL
- MIC (Pseudomonas aeruginosa): > 128 µg/mL
- Stability [21]: Stable
- Stability [22]: Stable
- MIC (Streptococcus pneumoniae [23]): 0.5 µg/mL (≈ 1.24 µM)
- MBC (Bacillus subtilis [24]): 32 µg/mL (≈ 79.6 µM)
- MBC (Streptococcus pneumoniae [25]): 1 µg/mL (≈ 2.49 µM)
- MIC (Escherichia coli [26]): 2 µg/mL (≈ 4.97 µM)

Compound: CO/N=C(\C(=O)N[C@@H]1C(=O)N2C(C(=O)O)=C(CSc3nc(=O)c(O)nn3C)CS[C@H]12)c1csc(N)n1 [CEFTRIAXONE]
- MIC [2]: 32 µg/mL (≈ 57.7 µM)

Compound: CC1(C)S[C@@H]2[C@H](NC(=O)[C@H](N)c3ccc(O)cc3)C(=O)N2[C@H]1C(=O)O [AMOXICILLIN]
- MIC [2]: 8 to 16 µg/mL (≈ 21.9 to 43.8 µM)
